Experimental data collected from several papers.
Compare with care: the assays were run in different laboratories.
Target: Serine/threonine-protein kinase 3 (STK3, Homo sapiens, UniProt Q13188)
Residues used in one study (Q13188 1-491): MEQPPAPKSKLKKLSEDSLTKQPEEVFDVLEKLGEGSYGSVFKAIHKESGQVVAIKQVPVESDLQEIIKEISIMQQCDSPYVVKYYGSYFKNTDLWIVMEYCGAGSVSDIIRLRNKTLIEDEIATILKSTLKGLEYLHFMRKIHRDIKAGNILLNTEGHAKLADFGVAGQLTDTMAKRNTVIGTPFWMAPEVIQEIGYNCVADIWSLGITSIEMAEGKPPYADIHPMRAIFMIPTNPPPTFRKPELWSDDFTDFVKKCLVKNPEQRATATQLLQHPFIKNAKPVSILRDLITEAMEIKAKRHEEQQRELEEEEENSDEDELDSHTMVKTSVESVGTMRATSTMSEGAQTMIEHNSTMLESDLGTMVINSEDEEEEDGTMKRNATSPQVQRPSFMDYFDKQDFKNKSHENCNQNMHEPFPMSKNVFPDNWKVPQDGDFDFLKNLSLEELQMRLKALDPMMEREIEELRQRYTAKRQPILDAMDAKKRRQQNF

| assay | test system | setting | endpoint | value | Compound |
| --- | --- | --- | --- | --- | --- |
| cell-free assay, competition with immobilised ligand |  | 1 µM | remaining binding | 100% | O=C(O)[C@@H]1[C@@H](Cn2nnc3ccccc3c2=O)CC[C@H]1C(=O)c1ccc(OCCC2CCOCC2)cc1 |
| enzyme activity, inhibitor, radiometric |  | 1 µM | remaining activity | 89% | CC(C)(C)c1nc2c(s1)c1nc(N)ncc1c1ccc(NS(=O)(=O)c3c(F)cccc3F)c(F)c12 |
| target engagement in cells, inhibitor, chemoproteomics | Huh-7 | 10 µM | inhibition | -56.5% | CCN1CCN(Cc2ccc(NC(=O)c3ccc(C)c(Oc4ccnc5[nH]ccc45)c3)cc2C(F)(F)F)CC1 |
| cell-free assay, competition with immobilised ligand |  | 1 µM | remaining binding | 100% | Cc1cc(-n2nc(Cc3cc(F)cc(C(F)(F)F)c3)nc2C)ccc1C(N)=O |
| cell-free assay, inhibitor |  | 10 µM | inhibition | 4% | Cc1ccc(Nc2nccc(N(C)c3ccc4c(C)n(C)nc4c3)n2)cc1S(N)(=O)=O |
| thermal stability, DSF |  | 10 µM | ΔTm | 0.6 °C | N#CC1c2c([nH]c3c(Cl)c(Cl)ccc23)C(=O)NC12CCCCC2 (racemic) |
| enzyme activity, inhibitor |  | 23.5 nM | remaining activity | 97% | Cc1ccc(C(=O)Nc2ccc(CN3CCN(C)CC3)c(C(F)(F)F)c2)cc1C#Cc1cnc2cccnn12 |
| cell-free assay |  | 0.5 µM | remaining signal | 40.9% | N#CCCc1ccc2c(c1)-c1[nH]c3ccc([N+](=O)[O-])cc3c1CC(=O)N2 |
| enzyme activity, inhibitor |  | 1 µM | remaining activity | 73.9% | CC(C)(O)[C@H]1CC[C@H](Nc2ccc3ncc(-c4cccc(C(F)(F)F)c4)n3n2)CC1 |
| enzyme activity, inhibitor |  | 1 µM | remaining activity | 97% | COc1cc(Cl)c(C(=O)N[C@@H](CN[C@H]2CC[C@@H](N)CC2)Cc2ccc(C#N)cc2)cc1-c1ccc(CN[C@H](C)c2ccc(C)cc2)o1 |
| cell-free assay |  | 0.5 µM | remaining signal | 94.7% | COc1cc2c(N3CCN(C(=O)Nc4ccc(OC(C)C)cc4)CC3)ncnc2cc1OCCCN1CCCCC1 |
| enzyme activity, inhibitor |  | 1 µM | inhibition | < 10% | CCCS(=O)(=O)Nc1ccc(F)c(C(=O)c2c[nH]c3ncc(-c4ccc(Cl)cc4)cc23)c1F |
| enzyme activity, inhibitor |  | 10 µM | inhibition | 4.2% | CNc1cccc2cc(C(=O)Nc3ccc(C(=O)O)cc3)c(=O)[nH]c12 |
| enzyme activity, inhibitor |  | 10 µM | remaining activity | 93.9% | Cc1sc(C(=O)NC2COC2)cc1-n1cc(NC(=O)Nc2c(F)cccc2Cl)cn1 |
| cell-free assay, competition with immobilised ligand |  | 1 µM | remaining binding | 90% | Cc1c(NC(=O)c2cc(C(N)=O)nc3cc(F)ccc23)c(C(F)(F)F)nn1Cc1ccc(C(C)(C)C)cc1 |
| enzyme activity, inhibitor, radiometric |  | 1 µM | remaining activity | 67% | COc1cc(Nc2cnc(C#N)c(O[C@H](C)CN(C)C)n2)ncc1-c1cnn(C)c1 |
| enzyme activity, inhibitor |  | 1 µM | inhibition | 1% | COc1cc2ncnc(Nc3ccc(Oc4ccccc4)c(C)c3C)c2cc1OC |
| enzyme activity, inhibitor |  | 1 µM | inhibition | 4% | CN1CC(Oc2cnc(C#N)cc2-c2ccn3nc(NC(=O)C4CC4)cc3c2)C1 |
| cell-free assay, competition with immobilised ligand |  | 1 µM | remaining binding | 100% | O=C(Nc1cccnn1)N1CCC(=Cc2cccc(Oc3ccc(C(F)(F)F)cn3)c2)CC1 |

| assay | test system | setting | endpoint | value | Compound |
| --- | --- | --- | --- | --- | --- |
| enzyme activity, inhibitor |  | 10 µM | remaining activity | 104% | CC(C)(C)C(=O)c1sc(NC2CCCCC2)nc1N |
| enzyme activity, inhibitor |  | 2 µM | inhibition | 43% | CNCc1ccc(-c2cc(-c3nc(-c4ccc(S(=O)(=O)C(C)C)cc4)cnc3N)on2)cc1 |
| enzyme activity, inhibitor |  | 10 µM | remaining activity | 92% | FC(F)c1nc2ccccc2n1-c1nc(N2CCOCC2)nc(N2CCOCC2)n1 |
| cell-free assay, inhibitor |  | 0.3 µM | inhibition | 7% | CNC(=O)c1cc(Oc2ccc(NC(=O)Nc3ccc(Cl)c(C(F)(F)F)c3)cc2)ccn1 |
| enzyme activity, inhibitor |  | 0.1 µM | activity vs control | 98% | Cc1cc(NC(=O)c2cccc3cc(-c4cccc5[nH]nc(N)c45)ccc23)ccc1F |
| thermal stability, DSF |  | 10 µM | ΔTm | -0.2 °C | CN1CCC2(CC1)NC(=O)c1c(c3ccc(Cl)c(Cl)c3n1C)C2C#N (racemic) |
| enzyme activity, inhibitor |  | 10 µM | remaining activity | 85% | CCCOc1ccc(OC)c(F)c1C(=O)c1ccc(C(=O)N[C@@H]2CNC[C@H]2NC(=O)c2ccc3[nH]ncc3c2)cc1 |
| enzyme activity, inhibitor, radiometric |  | 5 µM | activity vs control | 71% | FC(F)(F)Oc1cccc(-c2cnc3ccc(-c4ccncc4)nn23)c1 |
| thermal stability, DSF |  | 10 µM | ΔTm | -0.5 °C | Cn1c2c(c3ccccc31)C(C#N)C(C)(C)NC2=O (stereo not shown) |
| cell-free assay, competition with immobilised ligand |  | 1 µM | remaining binding | 84% | C[C@H](c1cccc(C#N)c1)n1cc(Cl)cc(C(N)=O)c1=N |
| cell-free assay |  | 0.5 µM | remaining signal | 90.7% | O=C1NC(=O)c2cc(Nc3ccc(F)cc3)c(Nc3ccc(F)cc3)cc21 |
| cell-free assay, competition with immobilised ligand |  | 1 µM | remaining binding | 93.1% | CC(=O)C1=C(C)N(c2cccc(C(F)(F)F)c2)C(=O)N[C@@H]1c1ccc(C#N)nc1 |
| thermal stability, DSF |  | 10 µM | ΔTm | 0.4 °C | Cn1c2c(c3ccc(Cl)c(Cl)c31)C(C#N)C(C)(C)NC2=O (stereo not shown) |
| cell-free assay, competition with immobilised ligand |  | 1 µM | remaining binding | 82% | CN1CCN(c2cnc3c(C4CCN(C(=O)c5ccc(OC(F)(F)F)cc5N)CC4)ncnc3c2)CC1 |
| cell-free assay, inhibitor |  | 20 µM | remaining signal | 6.6% | Nc1ncnc2occ(-c3ccc(NC(=O)Nc4cc(C(F)(F)F)ccc4F)cc3)c12 |
| cell-free assay |  | 0.5 µM | remaining signal | 24.8% | CCN(CC)CCNC(=O)c1c(C)[nH]c(/C=C2\C(=O)Nc3ccc(F)cc32)c1C |
| thermal stability, DSF |  | 10 µM | ΔTm | -0.1 °C | Cn1c2c(c3ccc(Cl)c(Cl)c31)C(C#N)C1(CCOCC1)NC2=O (stereo not shown) |
| cell-free assay, competition with immobilised ligand |  | 1 µM | remaining binding | 92% | CO[C@@H](C)c1c(Nc2ccc([C@H](N(C)C(=O)C3CCS(=O)(=O)CC3)C(F)(F)F)cc2)cnc2cc(Cl)nn12 |
